A short description of assay [1]: Inhibition of recombinant C-terminal His-tagged SARS coronavirus 1 3CL protease using Boc-Abu-Tle-Leu-Gln-AMC as substrate incubated for 5 mins by Cheng-Prusoff equation analysis. More on the design: species or system Severe acute respiratory syndrome-related coronavirus.
Assay [2] can be described thus: Competitive inhibition of recombinant C-terminal His-tagged SARS coronavirus 2 3CL protease using Boc-Abu-Tle-Leu-Gln-AMC as substrate incubated for 5 mins by plate reader analysis. More on the design: species or system Severe acute respiratory syndrome coronavirus 2. Put shortly:
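Competitive-inhibition kinetics: fluorogenic substrate at 15, 30, 45, 60 and 75 μM was combined with inhibitor at 0, 10, 20, 30, 40 and 50 nM, and product formation was monitored for 10 min. Data were analysed by Lineweaver–Burk plot and global fit to a competitive model. Three independent experiments were run.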

The next assay concerns SARS-CoV-2. As to the kind of experiment: Antiviral activity against SARS coronavirus 2 infected in African green monkey Vero cells assessed as blockade of viral proliferation at 25 uM incubated for 48 hrs by cytopathic effect assay. In kind it is functional, organism-based. As to conditions: Severe acute respiratory syndrome coronavirus 2.
Assay [3] is described as follows: Inhibition of recombinant C-terminal His-tagged SARS coronavirus 2 3CL protease using Boc-Abu-Tle-Leu-Gln-AMC as substrate incubated for 5 mins by Cheng-Prusoff equation analysis. More on the design: species or system Severe acute respiratory syndrome coronavirus 2. Put shortly:
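His-tagged 3CLpro (8 ng/μL final) was assayed in 50 mM MOPS pH 7.2 with 10 mM NaCl, 1 mM EDTA and 0.01% Triton X-100. Substrate was 50 μM final (about Km) and DMSO 4% final. Inhibitor and substrate were preincubated 5 min at 37 °C, then enzyme was added and fluorescence (ex 360/em 460 nm) read for 10 min. At least 11 concentrations were tested; IC50 came from nonlinear regression and Ki from Cheng–Prusoff. n = 3.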

A word on the Ki: it is the equilibrium dissociation constant of an inhibitor or competing ligand from its target.

SMILES strings stand for the structures. The source made the active and inactive calls. The rule behind the calls is not given here. Where a SMILES comes first, the peptide text is derived from it. The star is where a group is joined. Cbz = O=C(OCc1ccccc1)*; CF3 = FC(F)(F)*

Turning to `CC(C)C[C@H](NC(=O)[C@@H](NC(=O)OCc1ccccc1)C(C)C)C(=O)N[C@@H](C[C@@H]1CCNC1=O)C(=O)c1nc2ccccc2s1`, the Ki in assay [1] was determined as 4.1 nM; in assay [2], 19.8 nM; in assay [3], 14.5 nM. Also, the outcome in the assay with SARS-CoV-2 was Active.

As to `CC(C)C[C@H](NC(=O)c1nc2ccccc2[nH]1)C(=O)N[C@@H](C[C@@H]1CCNC1=O)C(=O)c1nc2ccccc2s1`, the outcome in the assay with SARS-CoV-2 was Active. Further, the Ki in assay [3] stood at 32.1 nM.

As to `CC(C)C[C@H](NC(=O)[C@@H](NC(=O)[C@H](C)NC(=O)OCc1ccccc1)C(C)C)C(=O)N[C@@H](CCC(N)=O)C(=O)C(F)(F)F` (Cbz-AVLQ-CF3), the Ki in assay [1] amounted to 135000 nM.
